# High-throughput results (PubChem)
# ATG4B inh – inhibitors of human ATG4B cysteine protease; Q9Y4P1; ATG4B cleavage of LC3-PLA2, NBD-HPC fluorescence, 1 h; inhibition, % at 8.33 µM; 340,000 tested, 0.51% active; AID 504462; in the data active = inhibition above about 40%
# ABCB6 inh 2 – inhibitors of human ABC transporter ABCB6; Q9NP58; 360,000 tested, 0.19% active; K562-ABCB6 porphyrin accumulation, flow cytometry, 1 h; active compounds read low; fluorescence ratio to DMSO, % at 10 µM; AID 602162;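 active = fluorescence ratio to DMSO below 75%, the collection mean minus 3 SD; inconclusive = too few cells collected in the well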;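 also: signal is porphyrin accumulated inside mitochondria; 100% equals median channel fluorescence of DMSO control wells; lower ratio means ABCB6 inhibition with less porphyrin fluorescence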
# NRP1-CendR mod – modulators of CendR peptide binding to human neuropilin-1 | O14786 | AID 602438 | 360,000 tested, 0.85% active | FAM-RPARPAR peptide binding to NRP-1, fluorescence polarization | inhibition, % at 25 µM;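 active = inhibition or corrected inhibition above about 18%, plus a signal ratio from 0.5 to 1.5, limit read from the data, passing the limit was not always enough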
# Exocytosis inh – lytic granule exocytosis inhibition. TALL-104 LAMP-1 surface exposure, flow cytometry; cells stimulated with thapsigargin and PMA. inhibition, % at 10 µM. 360,000 tested, 0.66% active. AID 651702;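 active = inhibition above about 55%, limit read from the data; inconclusive = no clear call, values can overlap the other calls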
# Myeloid diff 2 – myeloid differentiation induction; ER-HoxA9 myeloid progenitors, lysozyme-GFP differentiation, flow cytometry; calls only at 10 µM; 360,000 tested, 1% active;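 active = normalized GFP-positive differentiation at or above the plate's own cutoff, the solvent-only control mean plus 3 SD; inconclusive = no clear call, values can overlap the other calls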;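 also: cells exposed to compound for four days before flow analysis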
# Arrestin-AP2 inh – inhibitors of human beta-arrestin and AP2 interaction. inhibition, % at 10 µM. 340,000 tested, 0.31% active. FITC-arrestin peptide / GST-AP2 beads, flow cytometry; AP2 beta2 appendage carries R879A mutation;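 active = inhibition above a set limit, near 3 SD of compounds lacking own fluorescence, cut at about 54% in these data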;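 also: plate controls were DMSO wells for no effect and 5 µM unlabelled arrestin peptide for full effect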
#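 Material – AP2 appendage R879A on GSH beads · Buffer or medium – PBS with 0.05% Tween 20 and 0.1% BSA · Probe or stimulus – fluorescein-tagged arrestin peptide at 50 nM final · Incubation – compound with beads 12 min RT, then probe 1 h RT · Detection – high-throughput flow cytometry of beads, ex 488, em 535 nm · Evaluation – percent response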
# Exocytosis CP01 – lytic granule exocytosis inhibition | shares compounds with Exocytosis inh | TALL-104 cells, LAMP-1 externalization, flow cytometry; stimulated with PMA plus thapsigargin | inhibition, % at 10 µM | 1,500 tested, 11% active; in the data active = inhibition above about 60%;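 also: 0% = stimulated vehicle wells and 100% = unstimulated wells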
# * marks the source's active call; other numbers are inactive results; i = inactive; u = inconclusive; x = no result given; + = active, no number. Only some compounds are listed: those with a hit (about 3.3% of all), similar ones and a draw of the others.
SMILES,ATG4B inh,ABCB6 inh 2,NRP1-CendR mod,Exocytosis inh,Myeloid diff 2,Arrestin-AP2 inh,Exocytosis CP01
O=S(=O)(c1ccc(Br)s1)N1CCN(c2ccc(F)cc2)CC1,0.3,82.0,-6.6,66.1*,i,-2.3,-13.2
CCOC(=O)c1c(-c2ccccc2)oc2ccc(OCC(O)CN(C)C)cc12 (centres undefined),0.4,102.0,3.5,83.7*,i,-1.9,-2.6
CCC(=O)NC(=S)Nc1ccc(NC(=O)c2cccc([N+](=O)[O-])c2C)cc1,5.5,98.0,-9.7,-6.2,i,2.5,x
O=c1c2ccc(F)cc2sn1-c1ccccc1,x,97.0,3.9,71.2*,i,x,99.7*
Cc1cc(C)c2c(N)c(C(=O)c3ccc(Br)cc3)oc2n1,1.2,99.0,-1.2,0.9,i,-7.5,x
Cc1ccc(-n2nc3c(N4CCC(C(=O)NCc5cccc(F)c5)CC4)nnc(C)c3c2C)cc1,28.4,91.0,0.7,59.0*,x,-12.2,8.6
COc1ccccc1Oc1ccc(S(=O)(=O)N2CCCC2)cc1,13.2,109.0,-2.2,2.7,i,2.1,x
CCOc1ccc(S(=O)(=O)n2cc(-c3ccc(F)cc3)c(N)n2)cc1,-1.7,89.0,8.7,74.0*,i,12.2,2.5
CN(c1ccccc1)S(=O)(=O)c1cccc(C(=O)OCC(=O)Nc2ccc(C(N)=O)cc2)c1,-7.9,95.0,6.8,-1.4,i,5.9,x
COc1ccc(-c2cc([C@H]3[C@H]4C=CC[C@@H](C)[C@@H]4C(=O)N3Cc3ccccc3)ccc2F)cc1,0.9,96.0,8.6,57.3*,i,5.3,-14.5
Clc1ccccc1OCCCOc1cccc2cccnc12,9.2,98.0,5.8,88.0*,i,46.3,-12.2
Cc1cccc(N2C(=O)CC(Sc3nnc(C)s3)C2=O)c1 (centres undefined),4.0,104.0,5.6,67.4*,i,-3.5,-1.2
CCN(CC)CCNS(=O)(=O)c1ccc(C(=O)NN)cc1,-1.5,100.0,9.4,-1.5,x,24.5,x
Cc1ccc(C(=O)N/C(=C\c2ccc(-c3ccc(Br)cc3)o2)C(=O)NCCCN(C)C)cc1,16.5,103.0,-3.7,75.1*,+,-3.2,99.1*
O=c1c2ccccc2sn1-c1ccc(Cl)cc1,x,97.0,-18.9,79.2*,i,x,103.8*
c1ccc(Nc2nc(NCc3ccco3)c3ccccc3n2)cc1,-1.2,107.0,0.9,76.9*,i,8.4,6.0
COc1ccccc1NC(=O)CSc1nc2sc(C)c(C)c2c(=O)n1C,-5.2,100.0,1.3,59.7*,i,35.0,-14.0
Cc1cnc(NC(=O)c2cccc(S(=O)(=O)N3CCOCC3)c2)s1,-1.6,97.0,19.1,4.2,i,-9.6,x
CC(C)(C)N(NC(=O)OCc1ccccc1)C(=O)c1ccccc1Cl,6.8,104.0,-4.6,-5.2,i,1.6,x
Cc1ccn2cc(-c3ccc(NC(=O)c4ccco4)cc3)nc2c1,-3.7,98.0,-19.0,85.4*,i,-11.6,-3.7
COCCn1c(SCC(=O)Nc2ccccc2OC)nc2c(oc3ccccc32)c1=O,5.9,99.0,8.3,64.6*,i,-8.2,0.5
COC(=O)CN(C#N)c1nc(N(C)C)nc(N(C)C)n1,-0.9,99.0,-1.3,-4.6,i,-5.2,x
O=C(Nc1ccc2c3c(cccc13)CC2)c1cccc([N+](=O)[O-])c1,-1.7,97.0,-12.0,1.7,i,4.9,x
c1cc2c(cc1C1CCCCC1)c1c3n2CCCNC3CCC1 (centres undefined),0.8,108.0,-7.4,76.7*,u,2.4,6.9
COc1ccc(CCNS(=O)(=O)c2cccc(S(=O)(=O)N3CCCC3)c2)cc1OC,-6.3,99.0,8.6,1.4,i,-8.9,x
COC(=O)[C@@]12OC[C@]34[C@H]([C@@H](O)[C@@H]1O)[C@@]1(C)C(=O)C(O[C@@H]5OC(CO)[C@@H](O)[C@@H](O)[C@@H]5O)=C[C@@H](C)[C@@H]1C[C@H]3OC(=O)[C@H](OC(=O)/C=C(\C)C(C)(C)OC(C)=O)[C@@H]24 (some centres undefined),-3.7,x,x,x,x,x,x
